Laboratory results published in PMC6045484 (ACS Omega, 2018).
≈ marks a conversion by molar mass, not a printed value. Entries after “also recorded” stand apart in the source; their conditions may differ.

Legend:
P. falciparum (D6) = test: in vitro antimalarial activity, plasmodial LDH; format: cell-based, Plasmodium falciparum; conditions: Plasmodium falciparum, D6, 72 h, read-out: P. falciparum (D6) IC50
P. falciparum (W2) = test: in vitro antimalarial activity, plasmodial LDH; format: cell-based, Plasmodium falciparum; conditions: for IC50: Plasmodium falciparum, W2, 72 h, read-out: P. falciparum (W2) IC50, CQ-resistant W2 strain, 72 h
Method in brief: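 P. falciparum-infected erythrocytes (2% parasitemia, 2% hematocrit) in RPMI 1640 with 10% human serum and 60 μg/mL amikacin. Exposed to test compound dilutions for 72 h at 37 °C under 90% N2/5% O2/5% CO2. LDH measured with Malstat reagent (30 min, room temperature), then NBT/PES for 1 h in the dark, stopped with 5% acetic acid, read at 650 nm. IC50 from dose-response curves.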

[1] = test system: SK-MEL, KB, BT-549, SK-OV-3, VERO and LLC-PK1 cells; test: cytotoxicity, neutral red uptake assay; format: cell-based, mammalian; conditions: highest test concentration 4760 ng/mL
Method in brief: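 Cells seeded at 25 000/well and allowed 24 h to reach confluence. Test compound was then added and incubated 48 h. Viable cells were counted by a modified neutral red uptake method. The panel was four human cancer lines and two noncancerous mammalian kidney lines. Doxorubicin served as positive control and DMSO as negative control.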

[2] = test system: P. berghei (sensitive strain); test: blood-schizontocidal activity against P. berghei infection in mice; format: in vivo, Plasmodium berghei; conditions: Swiss mice
Method in brief: (§1)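 Swiss mice of either sex (about 15–20 g, same age), six per group, inoculated intraperitoneally on day 0 with 1 × 10^7 infected erythrocytes from a donor mouse. Oral test compound at 100, 50, 25 or 10 mg/kg, CQ diphosphate (10 mg/kg/day × 4) or vehicle started 4 h later, on D0 to D+3. Giemsa tail-blood smears on D+4 and D+7. Curative: parasites eliminated, no relapse, all mice surviving to D+60.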

[3] = test system: multidrug-resistant P. yoelii nigeriensis; test: blood-schizontocidal activity against P. yoelii nigeriensis infection in mice; format: in vivo, Plasmodium yoelii nigeriensis; conditions: Swiss mice
Method in brief: as §1

[4] = test system: L. donovani promastigotes; test: in vitro antileishmanial activity, alamarBlue assay; format: cell-based, Leishmania donovani; conditions: Leishmania donovani, 48 h; for IC50: read-out: L. donovani IC50, promastigotes, 48 h; for IC90: read-out: L. donovani IC90, promastigotes, 48 h
C. albicans ATCC90028 = test: in vitro antifungal activity; format: cell-based, Candida albicans; conditions: Candida albicans; for IC50: ATCC90028, read-out: C. albicans IC50; for MFC: ATCC90028, read-out: C. albicans MFC; for MIC: ATCC90028, read-out: C. albicans MIC
Method in brief: (§2)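 Modified NCCLS broth method in Sabouraud dextrose. Inoculum set by OD630 to 1.5 × 10^3 CFU/mL. Test compound serially diluted in 20% DMSO/saline, duplicate wells, up to 20 μg/mL. Incubated 70–74 h at 35 °C; 530 nm read before and after. IC50 is 50% growth inhibition; MIC is no detectable growth. MFC from clear wells subcultured on agar. Amphotericin B control.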

C. neoformans ATCC90113 = test: in vitro antifungal activity; format: cell-based, Cryptococcus neoformans; conditions: Cryptococcus neoformans; for IC50: ATCC90113, read-out: C. neoformans IC50; for MFC: ATCC90113, read-out: C. neoformans MFC; for MIC: ATCC90113, read-out: C. neoformans MIC
Method in brief: as §2

A. fumigatus ATCC 90906 = test: in vitro antifungal activity; format: cell-based, Aspergillus fumigatus; conditions: Aspergillus fumigatus; for IC50: ATCC90906, read-out: A. fumigatus IC50; for MFC: ATCC90906, read-out: A. fumigatus MFC; for MIC: ATCC90906, read-out: A. fumigatus MIC
Method in brief: as §2

SA (ATCC29213) = test: in vitro antibacterial activity; format: cell-based; conditions: Staphylococcus aureus; for IC50: ATCC29213, read-out: IC50 (concentration that affords 50% growth inhibition), SA; for MBC: ATCC29213, read-out: MBC (minimum bactericidal concentration), SA; for MIC: ATCC29213, read-out: MIC, SA
Method in brief: (§3)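 Test compound serially diluted in 20% DMSO/saline and plated in duplicate, up to 20 μg/mL. Inoculum in cation-adjusted Mueller–Hinton broth, pH 7.3, set by OD630 to 5 × 10^5 CFU/mL. Incubated 16–20 h at 35 °C; 530 nm read before and after. IC50 is 50% growth inhibition; MIC is no detectable growth. MBC from clear wells subcultured on agar. Ciprofloxacin control.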

MRSA (ATCC33591) = test: in vitro antibacterial activity; format: cell-based, methicillin-resistant Staphylococcus aureus; conditions: Staphylococcus aureus, ATCC33591|MRSA, read-out: MIC, MRSA
Method in brief: as §3

[5] = test system: M. intracellulare (ATCC23068); test: in vitro antibacterial activity, modified alamarBlue procedure; format: cell-based, Mycobacterium intracellulare; conditions: Mycobacterium intracellulare; for IC50: ATCC23068, read-out: IC50 (concentration that affords 50% growth inhibition), M. intracellulare; for MBC: ATCC23068, read-out: MBC (minimum bactericidal concentration), M. intracellulare; for MIC: ATCC23068, read-out: MIC, M. intracellulare
Method in brief: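 Modified alamarBlue microplate method. Test compound serially diluted in 20% DMSO/saline, duplicate wells, up to 20 μg/mL. Inoculum 2.0 × 10^6 CFU/mL in Middlebrook 7H9 with OADC, pH 7.3, containing 5% alamarBlue. Incubated 70–74 h at 37 °C, 10% CO2; fluorescence 544ex/590em read before and after. MIC: no blue-to-pink change. MBC by subculturing blue wells on agar. Ciprofloxacin control.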

Structure (SMILES) | IC50 (P. falciparum (D6)) | IC50 (P. falciparum (W2)) | cytotoxicity CTX [1] | P. berghei blood-schizontocidal activity (mice cured/treated) ([2]; 10 mg/kg/day × 4, oral) | P. berghei blood-schizontocidal activity (mice cured/treated) ([2]; 25 mg/kg/day × 4, oral) | P. berghei blood-schizontocidal activity (mice cured/treated) ([2]; 50 mg/kg/day × 4, oral) | P. berghei blood-schizontocidal activity (mice cured/treated) ([2]; 100 mg/kg/day × 4, oral) | P. yoelii nigeriensis blood-schizontocidal activity (mice cured/treated) ([3]; 25 mg/kg/day × 4, oral) | P. yoelii nigeriensis blood-schizontocidal activity (mice cured/treated) ([3]; 50 mg/kg/day × 4, oral) | P. yoelii nigeriensis blood-schizontocidal activity (mice cured/treated) ([3]; 100 mg/kg/day × 4, oral) | IC50 [4] | IC90 [4] | IC50 (C. albicans ATCC90028) | MFC (C. albicans ATCC90028) | MIC (C. albicans ATCC90028) | IC50 (C. neoformans ATCC90113) | MFC (C. neoformans ATCC90113) | MIC (C. neoformans ATCC90113) | IC50 (A. fumigatus ATCC 90906) | MFC (A. fumigatus ATCC 90906) | other results
CCCCCOc1c(OC)cc(NC(C)CCCN)c2nc(C(C)(C)C)ccc12 (stereo not drawn) [compound 46, N^4-(2-tert-Butyl-6-methoxy-5-(pentyloxy)quinolin-8-yl)pentane-1,4-diamine] | 0.02 µg/mL (≈ 0.0498 µM) | 0.022 µg/mL (≈ 0.0548 µM) | NC (NC, not cytotoxic up to 4760 ng/mL (4.76 μg/mL)) | active (4/6) | curative (6/6) | curative (6/6) | curative (6/6) | active (4/6) | curative (6/6) | cured 100% mice; also recorded: curative (6/6) | 32 µg/mL (≈ 79.7 µM) | > 40 µg/mL | > 20 µg/mL | > 20 µg/mL | > 20 µg/mL | > 20 µg/mL | > 20 µg/mL | > 20 µg/mL | > 20 µg/mL | > 20 µg/mL | MIC (A. fumigatus ATCC 90906): > 20 µg/mL; IC50 (SA (ATCC29213)): 9.04 µg/mL (≈ 22.5 µM); MBC (SA (ATCC29213)): > 20 µg/mL; MIC (SA (ATCC29213)): > 20 µg/mL; MIC (MRSA (ATCC33591)): > 20 µg/mL; IC50 [5]: > 20 µg/mL; MBC [5]: > 20 µg/mL; MIC [5]: > 20 µg/mL
CCCCCCOc1c(OC)cc(NC(C)CCCN)c2nc(C(C)(C)C)ccc12 (stereo not drawn) [compound 47, N^4-(2-tert-Butyl-5-(hexyloxy)-6-methoxyquinolin-8-yl)pentane-1,4-diamine] | 0.042 µg/mL (≈ 0.101 µM) | 0.042 µg/mL (≈ 0.101 µM) | NC (NC, not cytotoxic up to 4760 ng/mL (4.76 μg/mL)) | active (5/6) | curative (6/6) | curative (6/6) | curative (6/6) | inactive (0/6) | cured 100% mice; also recorded: curative (6/6) | curative (6/6) | 4.6 µg/mL (≈ 11.1 µM) | > 40 µg/mL | 15.4 µg/mL (≈ 37.2 µM) | 20 µg/mL (≈ 48.1 µM) | 20 µg/mL (≈ 48.1 µM) | 2.97 µg/mL (≈ 7.15 µM) | 5 µg/mL (≈ 12 µM) | 5 µg/mL (≈ 12 µM) | > 20 µg/mL | > 20 µg/mL | P. falciparum (W2) IC50 (P. falciparum (W2); CQ-resistant W2 strain, 72 h): 0.04 µg/mL; MIC (A. fumigatus ATCC 90906): > 20 µg/mL; IC50 (SA (ATCC29213)): 2.77 µg/mL (≈ 6.66 µM); MBC (SA (ATCC29213)): 5 µg/mL (≈ 12 µM); MIC (SA (ATCC29213)): 5 µg/mL (≈ 12 µM); MIC (MRSA (ATCC33591)): 5 µg/mL (≈ 12 µM); IC50 [5]: 6.3 µg/mL (≈ 15.2 µM); MBC [5]: 10 µg/mL (≈ 24.1 µM); MIC [5]: 10 µg/mL (≈ 24.1 µM)
